# The sample as a whole holds a higher share of hits than the screen did.
# V-ATPase pHluor: alters yeast V-ATPase proton transport | 350,000 compounds, 0.37% hits | S. cerevisiae, pHLuorin cytosolic pH fluorescence | AID 504577 | response, % at 10 µM; in the data active = response mostly above about 7.3%, no sharp cut-off; inactive = mostly below about 5.4%; note: actives read high
# p-CIP stab down: lowers stability of the mouse p/CIP coactivator protein | Q05BA5 | F442A p/CIP-EGFP cells, EGFP fluorescence, 16 h | decrease of EGFP signal, % at 10 µM | 290,000 compounds, 0.01% hits;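 active = EGFP signal decrease of at least 30% at 10 µM or well 3 SD below plate mean, unless failing retest; inactive = the rest, including hits failing retest or dose response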
# Dynein transport: blocks dynein driven cargo transport along microtubules; 3617.4 mouse cells, GR-EGFP nuclear translocation imaging; test concentration mostly 20 µM; stimulated with dexamethasone, 1 µM; active compounds read low; z-score, hits read low; 220,000 compounds, 0.47% hits; AID 1381;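 active = plate z-score of nuclear minus cytoplasmic receptor signal below a set negative limit, without overly bright fluorescence or cell loss, cut at about -3.5 in these data, passing the limit was not always enough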;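 note: z-score of nuclear minus cytoplasmic ring GR-EGFP intensity difference per well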
#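 Also added – dexamethasone, 1.0 µM final · Buffer or medium – tet-free, stripped-serum medium · Schedule – induction 48 h, compound 1 h, agonist 30 min · Detection – formaldehyde fixation, Hoechst nuclear stain, 10x automated fluorescence imaging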
# Cl transport mod: KCC2 (human) Cl- transport modulation; Q9H2X9; KCC2 cells, thallium flux FluoZin-2 fluorescence; B-score of Tl+ flux slope (higher = more flux/activation; lower = inhibition) at 10 µM; 190,000 compounds, 2.2% hits;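 active = thallium flux slope and its plate-corrected score both differing from the plate sample mean at a set confidence after two filtering rounds, in either direction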;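 note: slope of fluorescence scaled to starting intensity during 10 to 20 s after thallium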
# ABCB6 inh 2: inhibitors of human ABC transporter ABCB6 | Q9NP58 | K562-ABCB6 porphyrin accumulation, flow cytometry, 1 h; active compounds read low | fluorescence ratio to DMSO, % at 10 µM | 360,000 compounds, 0.19% hits;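 active = fluorescence ratio to DMSO below 75%, the collection mean minus 3 SD; inconclusive = too few cells collected in the well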;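 note: signal is porphyrin accumulated inside mitochondria; 100% equals median channel fluorescence of DMSO control wells; lower ratio means ABCB6 inhibition with less porphyrin fluorescence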
# KCC2 sec1: confirmation of human KCC2 transport modulators; shares compounds with Cl transport mod; HEK293-KCC2, thallium flux, FluoZin2 fluorescence; active compounds read high; normalised thallium flux (F/F0 slope) at 10 µM; 3,700 compounds, 15% hits;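 active = thallium flux slope above the same plate's solvent-only control mean plus 3 SD; inconclusive = the two replicate wells disagree; inactive = no significant difference from solvent-only control wells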
# KCC2 bumet counter: thallium flux persisting under bumetanide in KCC2 cells, counter-screen secondary assay; shares compounds with Cl transport mod; HEK293-KCC2 + bumetanide/ouabain, thallium flux FluoZin2; active compounds read high; normalized thallium flux at 10 µM; 3,700 compounds, 49% hits; AID 1714;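 active = thallium entry rate above the same plate's blocked-transporter control wells by more than 3 SD; inconclusive = the two repeat wells disagree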;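 note: raw slope of fluorescence over initial fluorescence between 10 and 20 s after thallium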
# KCC2 secondary2: KCC2 (human) modulation, second secondary assay; shares compounds with Cl transport mod; HEK293-KCC2, thallium flux FluoZin2 fluorescence; actives lie on both sides; F/F0 rise rate, 10–20 s post-thallium; normalized thallium flux at 10 µM; 3,700 compounds, 23% hits;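 active = thallium flux slope more than 3 SD above or below the plate's solvent-only control mean, mostly below; inconclusive = the two repeat wells disagreed; inactive = no significant shift from solvent-only controls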;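 note: raw slope with 0.1% DMSO as baseline and bumetanide as block control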
# HEK293 Tl flux: acts in parental HEK cells, KCC2 counter-screen; thallium flux rate (normalised fluorescence) at 10 µM; 3,700 compounds, 46% hits; shares compounds with Cl transport mod; HEK293 parental cells, thallium flux FluoZin2, ouabain; baseline-ratio fluorescence slope, 10–20 s after thallium;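 active = thallium flux rate significantly above the same plate's solvent-only control wells, beyond their mean plus 3 SD; inconclusive = the two replicate wells gave conflicting results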
# KCC2 ouabain: KCC2 (human) modulation, ouabain retest. raw Tl+ flux slope (below DMSO = inhibition, above = activation) at 10 µM. HEK293-KCC2, thallium flux FluoZin2 fluorescence; bidirectional: low = inhibitor, high = activator. shares compounds with Cl transport mod. 3,700 compounds, 48% hits;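 active = thallium flux slope beyond 3 SD from same-plate DMSO control mean in most replicates, usually higher, sometimes lower; inconclusive = repeat tests gave conflicting results; inactive = no significant difference from controls in most replicates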;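 note: slope of initial-normalized fluorescence between seconds 10 and 20 after thallium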
# HEK293 Tl flux2: acts in parental HEK cells, second KCC2 counter-screen; shares compounds with Cl transport mod; HEK293 parental, thallium flux FluoZin-2 fluorescence slope; thallium flux slope at 10 µM; 3,700 compounds, 33% hits;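 active = thallium flux slope above the same plate's solvent-control mean plus 3 SD in both duplicate wells; inconclusive = duplicate wells that disagreed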;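 note: run without ouabain in cells lacking the KCC2 cotransporter; slope of fluorescence scaled to its starting value between 10 and 20 s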
# * marks the source's active call; other numbers are inactive results; i = inactive; ? = inconclusive; / = not tested or not shown.
SMILES,V-ATPase pHluor,p-CIP stab down,Dynein transport,Cl transport mod,ABCB6 inh 2,KCC2 sec1,KCC2 bumet counter,KCC2 secondary2,HEK293 Tl flux,KCC2 ouabain,HEK293 Tl flux2
CC(=O)c1ccc(NC(=S)NC(=O)c2c(Cl)c(C)nn2C)cc1,-2.5,-13.1,-0.505,15.5*,97.0,0.0153*,0.0664*,0.0369,0.0307*,0.0371*,0.0148*
CCN(CC)c1ccc2c(C)c(-c3ccc(N)cc3)c(=O)oc2c1,11.5,-3.3,1.16,-5.05*,115.0,0.0097,0.0105*,?,0.00647,0.0158*,0.0103
COc1ccc(NC(=O)CN2C(=O)CSc3ncccc32)cc1,5.8,4.7,/,/,100.0,/,/,/,/,/,/
CN(CC(=O)NC1CCCCCC1)S(=O)(=O)c1ccc(F)cc1,-1.8,-7.9,/,/,100.0,/,/,/,/,/,/
COc1ccc(-c2ccc(C(=O)NCC3CCOCC3)c3occc23)c(C)c1,/,/,/,/,100.0,/,/,/,/,/,/
O=C(Cn1cnc2c(nnn2Cc2ccccc2)c1=O)c1ccc(Cl)cc1,1.4,1.2,-0.476,-4.07*,102.0,0.0101,?,?,0.00801,0.0178*,0.0107
Cc1nn2c(N3CCN(C)CC3)cc(C(C)(C)C)nc2c1-c1ccccc1,-1.5,1.1,1.7,1.08,98.0,/,/,/,/,/,/
COc1ccc(N(Cc2ccccc2)C(=O)OC(C)(C)C)c(C(=O)N(C)OC)c1,-0.3,/,/,/,101.0,/,/,/,/,/,/
Cc1ccc(OCc2nc(C#N)c(NCc3ccc4c(c3)OCO4)o2)cc1,1.3,7.3,-1.23,-4.87,85.0,0.0052,?,?,?,0.0122*,0.00878
O=C(CSCc1ccc(F)cc1)N1CCN(c2ccc(F)cc2)CC1,3.4,8.2,-0.255,-3.55*,103.0,0.00626,?,0.0316,0.00366,0.0165*,0.0113
O=C(CNC(=S)NC(=O)c1ccc(Br)o1)c1ccccc1,1.3,7.9,0.96,5.66*,82.0,0.0138*,0.047*,0.034,0.0408*,0.0374*,0.0159*
CCNC(=S)N/N=C(\C)c1ccc2ccccc2c1,/,9.1,1.65,19.6*,/,0.011,0.0335*,0.0352,?,0.0314*,0.0132
Cc1cccc(-c2noc(CCCC(=O)Nc3cccnc3)n2)c1,-4.0,6.9,0.0461,-5.11*,98.0,0.00694,0.00455,0.0314,0.00825,0.0188,0.0112
COc1ccc(-c2cc(C(=O)OCC(=O)c3c(N)n(C)c(=O)n(C)c3=O)c3ccccc3n2)cc1,0.6,-22.9,1.17,-4.77*,89.0,0.00869,0.00584,0.0294,0.00707,0.0209,?
CC(/C=C/c1ccccc1)=N\NC(=O)c1ccc(Br)cc1,1.0,5.9,-0.581,8.17*,103.0,0.0224*,0.0284*,0.0328,0.0157*,0.0205,0.0176*
COCc1nnc(NC(=O)CSc2ccc(C)cc2)s1,1.7,-7.4,-0.834,0.711,90.0,/,/,/,/,/,/
CSc1ncccc1C(=O)OCC(=O)N1CCN(S(=O)(=O)c2ccc(C)cc2C)CC1,-2.2,/,/,/,95.0,/,/,/,/,/,/
Cc1ccc(S(=O)(=O)NCCC(=O)N2CCN(S(=O)(=O)c3ccccc3)CC2)cc1C,-0.4,/,/,/,93.0,/,/,/,/,/,/
CC1CCN(S(=O)(=O)c2ccc(C(=O)NNC(=O)C3CC3)cc2)CC1,-1.4,-3.8,1.53,1.11,97.0,/,/,/,/,/,/
CCN1C[C@@H]2[C@@H]3C(=O)N(C)C(=O)[C@@H]3[C@](C)(C(=O)OC)N2C1=NC,0.6,/,/,/,101.0,/,/,/,/,/,/
CCCCCCCCC(=O)N/N=C/c1cccc(Br)c1,-5.8,-12.5,0.169,5.49*,100.0,0.00722,?,0.0309,0.00792,0.0193,0.0104
Cc1nn(-c2ccc(F)cc2)c(Cl)c1/C=C(\CC(=O)O)c1nc2ccccc2s1,0.5,-9.3,1.54,-6.83*,101.0,0.00881,0.00673,?,0.00661,0.0133*,0.00983
N#Cc1c(NCc2ccccc2)ccnc1Cl,0.6,/,/,/,95.0,/,/,/,/,/,/
CC1Cc2nc(SCC(=O)Nc3ccc4c(c3)OCO4)n(CCc3ccccc3)c(=O)c2S1 (stereo not given),-0.6,-3.6,-0.308,-3.97*,92.0,0.00609,0.00562,0.0339,?,0.0171*,0.0115
O=C(CCc1ccccc1)NC(=S)Nc1cccc(Br)c1,1.4,-4.0,-1.13,4.84*,100.0,0.0082,0.0113*,0.0285,0.00862*,?,0.00959
SMILES,V-ATPase pHluor,p-CIP stab down,Dynein transport,Cl transport mod,ABCB6 inh 2,KCC2 sec1,KCC2 bumet counter,KCC2 secondary2,HEK293 Tl flux,KCC2 ouabain,HEK293 Tl flux2
CCCSc1nc2sc3c(c2c(=O)[nH]1)CC(C)(CC)OC3 (stereo not given),1.1,-0.8,/,/,96.0,/,/,/,/,/,/
O=c1c(/C=N/OCc2ccc(Cl)cc2Cl)c[nH]n1-c1cccc(Cl)n1,-2.7,4.6,-0.446,36.6*,88.0,0.00805,0.0774*,0.0746*,0.0711*,0.0735*,0.0662*
NC(=O)COC(=O)c1cc([N+](=O)[O-])ccc1NCCO,6.6,-9.2,-0.417,-0.683,103.0,/,/,/,/,/,/
COc1ccc(C(=O)NCCSCc2ccc(C)cc2)cc1,-1.7,-3.8,-1.06,/,106.0,/,/,/,/,/,/
NC(=O)c1ccc(N2CCN(S(=O)(=O)c3ccccc3)CC2)c([N+](=O)[O-])c1,1.6,-6.8,-1.23,-0.011,100.0,/,/,/,/,/,/
COc1ccc(C(O)c2ncc(-c3cccc(C(F)(F)F)c3)[nH]2)cc1 (stereo not given),/,/,/,/,103.0,/,/,/,/,/,/
O=C1OC(Nc2ccc(F)cc2F)c2ccccc21 (stereo not given),-3.4,-12.2,-0.797,/,98.0,0.00656,0.00502,0.0268,0.00765,0.0186,0.0106
COc1ccc2[nH]c(=O)c(CN(Cc3ccccc3OC)Cc3nnnn3CC3CCCO3)cc2c1 (stereo not given),-0.1,1.7,-0.51,8.65*,97.0,0.00975,0.00512,0.0307,0.00734,0.0291,0.0103
O=C(Nc1ccc(S(=O)(=O)NCc2ccco2)cc1)c1ccc2ccccc2n1,-0.8,-0.6,-1.27,/,95.0,0.00874,0.0061,0.0348,0.00461,0.0195,0.0113

# Screening results (PubChem)
